Results pooled from the literature.
Each line is one published result; the experiments were not run side by side.
Oprd1: Delta-type opioid receptor (Oprd1, Rattus norvegicus, UniProt P33533)
CTSB: Cathepsin B (CTSB, Homo sapiens, UniProt P07858)

C[C@@H](O)[C@@H]1CN([C@H](Cc2ccc3ccccc3c2)CN2CCC[C@H]2CN2CCNC[C@@H]2Cc2ccc3ccccc3c2)CCN1CCC12CC3CC(CC(C3)C1)C2 — remaining binding (Oprd1; ligand displacement, radioligand; 0.5 µM, 2 h, pH 7.5, cell membranes): 100%
CN(C)C(=O)COC(=O)Cc1ccc(OC(=O)c2ccc(NC(=N)N)cc2)cc1 — inhibition (Ubiquitin carboxyl-terminal hydrolase 14 (USP14, Homo sapiens, UniProt P54578); enzyme activity, inhibitor; 10 µM): 0%
Oc1ccc(C[C@@H]2CN([C@H](Cc3ccc4ccccc4c3)CN3CCC[C@H]3CN3CCNC[C@@H]3Cc3ccc4ccccc4c3)CCN2CCC23CC4CC(CC(C4)C2)C3)cc1 — remaining binding (Oprd1; ligand displacement, radioligand; 0.5 µM, 2 h, pH 7.5, cell membranes): 94.4%
Nc1ncc(-c2nc(N3CCOCC3)nc(N3CCOCC3)n2)c(C(F)F)n1 — remaining binding (Mitogen-activated protein kinase 6 (MAPK6, Homo sapiens, UniProt Q16659); binding, competition with immobilised ligand; 10 µM): 88%
CC(C)N1CCC[C@H]1CNC(=O)c1cn(C2CCCC2)c(=O)c2c1c1ccccc1n2C — inhibition (Platelet-activating factor receptor (PTAFR, Homo sapiens, UniProt P25105); ligand displacement, radioligand; 10 µM): 7%
CCOC(=O)c1ccc(OC(=O)CCCCCNC(=N)N)cc1 — inhibition (CTSB; enzyme activity, inhibitor; 10 µM): 0%
CN(C(=O)[C@H](Cc1ccccc1)NC(=O)[C@@H](NC(=O)OCc1ccccc1)C(C)(C)C)N(C#N)CCC(N)=O — kon (CTSB; enzyme activity, inhibitor): 7020 M⁻¹ s⁻¹
CN1CCN(c2ccc(Nc3nccc(-c4ccccc4)n3)cc2C(F)(F)F)CC1 — remaining signal (Cyclin-dependent kinase 2 homolog (CRK2, Plasmodium falciparum, UniProt P61075); cell-free assay; 10 µM): 100%
CCN(CC)CCCC[C@H](NC(=O)[C@H](CC(C)C)NC(=O)[C@H](C)NC(=O)[C@H](Cc1ccccc1)NC(=O)c1ccc(C(C)(C)C)cc1)C(=O)N[C@@H](CO)C(=O)OC — remaining binding (5-hydroxytryptamine receptor 7 (HTR7, Homo sapiens, UniProt P34969); ligand displacement, radioligand; 10 µM): 92.2%
CC(C)C[C@H](NC(=O)[C@H]1O[C@@H]1C(=O)O)C(=O)NCCCCN=C(N)N — inhibition (CTSB; enzyme activity, inhibitor; 50 nM): 97%
CC[C@@H](C)[C@@H]1CN([C@H](Cc2ccc3ccccc3c2)CN2CCC[C@H]2CN2CCNC[C@@H]2CO)CCN1CCc1ccc(Cl)c(Cl)c1 — remaining binding (Oprd1; ligand displacement, radioligand; 0.5 µM, 2 h, pH 7.5, cell membranes): 87.7%
COc1ncccc1-c1cnn2ccc(N3CCN(C(=O)OC(C)C)CC3)nc12 — remaining binding (Serine/threonine-protein kinase TNNI3K (TNNI3K, Homo sapiens, UniProt Q59H18); binding, competition with immobilised ligand; 1 µM): 60%
C#Cc1n[nH]c2c(-c3cn(C(C)c4ccccn4)c(=O)[nH]c3=O)cc(F)cc12 (stereo not shown) — inhibition (Cyclin-dependent kinase 2, with cyclin E1 (CDK2, Homo sapiens, UniProt P24941); enzyme activity, inhibitor; 1 µM): -13.7%
OC[C@H]1CNCCN1C[C@@H]1CCCN1C[C@H](CC1CCCCC1)N1CCN(CCC23CC4CC(CC(C4)C2)C3)[C@H](Cc2ccc(O)cc2)C1 — remaining binding (Oprd1; ligand displacement, radioligand; 0.5 µM, 2 h, pH 7.5, cell membranes): 96.1%
Cc1nn(C)cc1-c1nc2c(N3CCN(Cc4ccc(Cl)cc4)CC3)c(Cl)cnc2[nH]1 — remaining binding (Myosin light chain kinase family member 4 (MYLK4, Homo sapiens, UniProt Q86YV6); binding, competition with immobilised ligand; 1 µM): 94%
C#Cc1n[nH]c2c(-c3cn([C@@H](C)c4ccccc4)c(=O)[nH]c3=O)cc(F)cc12 — inhibition (Tyrosine-protein kinase ZAP-70 (ZAP70, Homo sapiens, UniProt P43403); enzyme activity, inhibitor; 0.1 µM): 2%
